# Most compounds without a hit are left out; they make up all but 2.7% or so of the library.
# OXTR potentiate: human OXTR potentiation; CHO-OTR cells, Fluo-8 calcium fluorescence, potentiator mode; 0% = oxytocin EC15, 100% = EC100; activation, % at 3 µM; 320,000 tested, 0.061% active; AID 2445;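 active means activation above that plate's cutoff, the mean activation of tested compounds plus 3 SD, cut at about 6.6% in these data, passing the limit was not always enough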;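 further: 100% uses oxytocin at 75 nM as the full agonist control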
#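 System: human OTR in CHO cells; Also added: sub-maximal oxytocin, roughly EC15; Timing: compound 6 min at room temperature before oxytocin, 100 s read; Technique: Fluo-8 intracellular calcium fluorescence, ex 470-495, em 515-575 nm; Controls: oxytocin EC15 low and EC100 high; Replication: singlicate.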
# OX1R antag-1: human HCRTR1 antagonism; inhibition, % at 5 µM; 330,000 tested, 0.43% active; CHO/OX1R cells, Fluo-8 calcium fluorescence, orexin A; O43613;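 active means inhibition above its plate's threshold, mean inhibition of all tested compounds on the plate plus 3 SD, cut at about 37% in these data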;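 further: 0% = orexin A challenge wells and 100% = SB-334867-A antagonist wells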
# Target sequence (O43613 whole entry, looked up): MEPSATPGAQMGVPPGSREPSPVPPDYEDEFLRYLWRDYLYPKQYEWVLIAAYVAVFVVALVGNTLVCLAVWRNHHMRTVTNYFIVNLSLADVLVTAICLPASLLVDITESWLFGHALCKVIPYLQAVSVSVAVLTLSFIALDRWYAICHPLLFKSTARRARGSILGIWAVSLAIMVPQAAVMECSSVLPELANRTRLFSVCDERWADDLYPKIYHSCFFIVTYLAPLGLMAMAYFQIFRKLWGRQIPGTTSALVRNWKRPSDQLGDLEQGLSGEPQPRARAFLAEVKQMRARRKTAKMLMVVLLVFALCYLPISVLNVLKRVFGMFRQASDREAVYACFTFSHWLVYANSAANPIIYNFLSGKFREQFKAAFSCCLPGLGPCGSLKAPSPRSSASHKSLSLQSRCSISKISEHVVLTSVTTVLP
# OX1R antag-2: blocks the human orexin 1 receptor; O43613; OX1R-expressing cells, FRET antagonist read-out; inhibition, % at 6.6 µM; 330,000 tested, 1.8% active; AID 485270; in the data active means inhibition mostly above about 38%, no sharp cut-off; inactive means mostly below about 40%;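 further: 0% = agonist challenge alone and 100% = reference antagonist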
# CHO parental Ca: signal in parental CHO cells, OX1R antagonist counter-screen; parental CHO-K1, ATP-induced calcium, Fluo-8 fluorescence; inhibition, % at 5.6 µM; 330,000 tested, 0.63% active; AID 463079;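 active means inhibition above that plate's mean sample inhibition plus 3 SD, cut at about 26% in these data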;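 further: 0% = ATP-challenged DMSO wells and 100% = DMSO wells without ATP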
#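 Material – parental CHO cells · Reagent – ATP stimulus · Compound – single nominal dose of 5.6 µM per compound · Detection – Fluo-8 fluorescence · Read-out basis – percent inhibition of calcium signal · Controls – ATP-challenged DMSO wells low, unchallenged DMSO wells high · Repeats – no replicates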
# V1R ag counter: activates human V1a receptor in oxytocin agonist counter-screen; P37288; CHO-V1R cells, Fluo-8 calcium fluorescence, agonist mode; 0% DMSO, 100% 3 nM vasopressin; activation, % at 3 µM; 320,000 tested, 0.25% active; AID 2797;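 active means activation above the mean activation of all tested compounds plus 3 SD, per screening run, cut at about 20% in these data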;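 further: signal is peak over basal fluorescence ratio across a 100 second FLIPR read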
# OXTR ag: agonists of human oxytocin receptor. 320,000 tested, 0.32% active. activation, % at 3 µM. P30559. CHO-OTR cells, Fluo-8 calcium fluorescence; normalized: DMSO 0%, oxytocin 100%. AID 2435;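 active means activation above the mean of all tested compounds plus 3 SD, cutoff set per screening run, cut at about 20% in these data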;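 further: peak over basal fluorescence ratio from a 100 s FLIPR kinetic read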
# * marks the source's active call; other numbers are inactive results; . = no result given.
SMILES,OXTR potentiate,OX1R antag-1,OX1R antag-2,CHO parental Ca,V1R ag counter,OXTR ag
O=C(c1ccc(-c2ccc(Cl)cc2)o1)N1CCN(c2ccc([N+](=O)[O-])cc2Cl)CC1,-11,6,17,37*,4,4
CCCOc1ccc(C(=O)NNC(=S)NC(=O)c2ccco2)cc1,-21,86*,19,70*,98*,95*
Cc1ccc(NC2=C(Cl)C(=O)OC2OC(=O)c2ccccc2)c(C)c1 (centres undefined),-26,-3,12,-1,2,-2
CCOC(=O)c1nn(-c2ccc(OCC)cc2)c2nc(-c3ccco3)c(C#N)c(=O)n12,-3,-28,8,-26,0,0
Cc1ccc(-n2ncc3c2CCCC3NC(=O)CCCN2CCCCC2=O)cc1C (centres undefined),-8,-30,2,-17,0,-1
CCOc1ccc(/C=C2\SC(=S)N(NS(=O)(=O)c3ccc(C)cc3)C2=O)cc1OC,-4,-20,56,-10,1,-1
COc1ccc(C(=O)/C=C/c2ccccc2)c(OC)c1,-6,2,33,-7,-2,-2
CCN(CC)c1ccc(/C=N/NC(=O)c2cccc(S(=O)(=O)Nc3ccccc3OC)c2)c(O)c1,-5,25,79*,-10,1,0
O=C(N=Nc1c(O)[nH]c2ccccc12)c1cc(NS(=O)(=O)c2cccs2)cc(NS(=O)(=O)c2cccs2)c1,-20,-1,14,10,0,0
CCOC(=O)c1c(CSc2ccccc2)n(C)c2cc(Br)c(OC)c(O)c12,-17,-25,11,-5,1,0
CN1C(=O)c2cccc(NCCCN3C(=O)c4ccccc4C3=O)c2C1=O,2,-7,7,-20,0,0
CCN(CC)c1ccc2c(Cl)c(Br)c(=O)oc2c1,-22,90*,9,81*,85*,62*
CCOc1c(Cl)cc(C(=O)Nc2ccccc2C(=O)O)cc1Cl,-19,-6,63*,-3,12,8
CC(C)CNC(=S)N1CCN(c2nc3ccccc3s2)CC1,-22,11,14,72*,17,9
COC(=O)C1CCCN1C(=O)C12CC3CC(CC(C3)C1)C2 (centres undefined),-9,-4,8,-4,0,-1
CCOC(=O)c1oc2ccc(S(=O)(=O)n3nc(-c4ccccc4)cc3N)cc2c1C,-9,-6,18,32*,0,0
CCC(C)N(C(=O)COc1ccc(NC(C)=O)cc1)C1CCS(=O)(=O)C1 (centres undefined),-5,-7,14,4,0,0
COc1cc(C(=O)Oc2cccc(Nc3ncnc4ccccc34)c2)cc(OC)c1OC,-11,64*,56*,43*,6,6
Cc1ccc(NC(=O)c2ccc(C)cc2)cc1,4,-2,31,-12,-1,-2
CCN1C(Nc2ccccc2)=NC[C@@H]1CC(C)C,-8,-18,27,-16,0,-1
O=C(Nc1ccc(Cl)cc1)N1CCCN(c2ccc(C(F)(F)F)cc2[N+](=O)[O-])CC1,-15,57*,16,35,10,5
Cc1ccc(OCCN2CCN(c3ncnc4sc(C)c(C)c34)CC2)cc1,-7,-5,44*,4,4,8
CNC(=O)c1ccsc1NC(=O)c1ccccc1,-6,-8,43*,-5,1,1
CCOc1ccccc1C(=O)NCC(=O)N(C)Cc1cccnc1,-3,-17,8,-15,0,1
Cc1ccc2ncc(S(=O)(=O)c3ccccc3)c(N3CCCCC3C)c2c1 (centres undefined),-9,-23,33,44*,-1,0
O=C(O)CN(c1ccccc1[N+](=O)[O-])S(=O)(=O)c1ccccc1,-1,1,5,2,0,1
O=C(Cn1cnc2c(NCc3ccccc3)ncnc21)NCCCN1CCCC1=O,.,-7,7,-8,.,.
Cc1cc(C(=O)CSc2nc3ccc(Cl)cc3[nH]2)c(C)n1Cc1ccco1,-10,-19,45*,-5,2,1
